ChEMBL document CHEMBL3588757, “Structure-based design, synthesis and biological testing of piperazine-linked bis-epipodophyllotoxin etoposide analogs” (Bioorg Med Chem, 2015)

Experiments:
Type in all cases: functional
M14 = assay: Cytotoxicity against human M14 cells assessed as cell growth at 50 uM by SRB assay; details: read-out: Activity
SR [1] = assay: Cytotoxicity against human SR cells assessed as cell growth at 0.5 uM by SRB assay; details: read-out: Activity
HOP-92 [2] = assay: Cytotoxicity against human HOP92 cells assessed as cell growth at 0.5 uM by SRB assay; details: read-out: Activity
Outline: (§1)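 Measured in the NCI-60 human tumour cell line panel using five-dose testing. Growth was recorded at each dose for each cell line, and a GI50 was derived for each line.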

MDA-MB-435 [3] = assay: Cytotoxicity against human MDA-MB-435 cells assessed as cell growth at 50 uM by SRB assay; details: read-out: Activity
BT-549 = assay: Cytotoxicity against human BT549 cells assessed as cell growth at 50 uM by SRB assay; details: read-out: Activity
MDA-MB-468 [4] = assay: Cytotoxicity against human MDA-MB-468 cells assessed as cell growth at 0.05 uM by SRB assay; details: read-out: Activity
RXF 393 [5] = assay: Cytotoxicity against human RXF393 cells assessed as cell growth at 0.05 uM by SRB assay; details: read-out: Activity
KM12 = assay: Cytotoxicity against human KM12 cells assessed as cell growth at 0.005 uM by SRB assay; details: read-out: Activity
SK-MEL-5 [6] = assay: Cytotoxicity against human SK-MEL-5 cells by SRB assay
Outline: (§2)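 NCI-60 panel screen; 5-dose testing giving GI50 per cell line, plus a single 10 µM one-dose test. Method details not given beyond the NCI screen.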

HL-60(TB) = assay: Cytotoxicity against human HL-60(TB) cells assessed as cell growth at 0.05 uM by SRB assay; details: read-out: Activity; outline: as §1
MDA-MB-435 [7] = assay: Cytotoxicity against human MDA-MB-435 cells assessed as cell growth at 0.005 uM by SRB assay; details: read-out: Activity
MDA-MB-231 [8] = assay: Cytotoxicity against human MDA-MB-231/ATCC cells assessed as cell growth at 0.05 uM by SRB assay; details: read-out: Activity
HCT-116 = assay: Cytotoxicity against human HCT116 cells assessed as cell growth at 0.05 uM by SRB assay; details: read-out: Activity; outline: as §1
A549 = assay: Cytotoxicity against human A549/ATCC cells assessed as cell growth at 5 uM by SRB assay; details: read-out: Activity
786-0 = assay: Cytotoxicity against human 786-0 cells assessed as cell growth at 50 uM by SRB assay; details: read-out: Activity
RPMI-8226 = assay: Cytotoxicity against human RPMI8226 cells assessed as cell growth at 5 uM by SRB assay; details: read-out: Activity
MCF7 = assay: Cytotoxicity against human MCF7 cells assessed as cell growth at 5 uM by SRB assay; details: read-out: Activity
UACC-62 [9] = assay: Cytotoxicity against human UACC62 cells assessed as cell growth at 0.05 uM by SRB assay; details: read-out: Activity
[10] = Cytotoxicity against human Hs578T cells assessed as cell growth at 5 uM by SRB assay; details: Hs-578T, read-out: Activity; outline: as §1
PC-3 = assay: Cytotoxicity against human PC3 cells by SRB assay; outline: as §2
IGROV-1 = assay: Cytotoxicity against human IGROV1 cells assessed as cell growth at 0.05 uM by SRB assay; details: read-out: Activity; outline: as §1
SK-MEL-2 [11] = assay: Cytotoxicity against human SK-MEL-2 cells assessed as cell growth at 0.05 uM by SRB assay; details: read-out: Activity
LOX IMVI = assay: Cytotoxicity against human LOXIMVI cells assessed as cell growth at 5 uM by SRB assay; details: read-out: Activity
MOLT-4 [12] = assay: Cytotoxicity against human MOLT4 cells assessed as cell growth at 0.05 uM by SRB assay; details: read-out: Activity
A498 = assay: Cytotoxicity against human A498 cells by SRB assay
TK-10 = assay: Cytotoxicity against human TK10 cells assessed as cell growth at 0.5 uM by SRB assay; details: read-out: Activity
SK-MEL-5 [13] = assay: Cytotoxicity against human SK-MEL-5 cells assessed as cell growth at 5 uM by SRB assay; details: read-out: Activity
OVCAR-4 = assay: Cytotoxicity against human OVCAR4 cells assessed as cell growth at 5 uM by SRB assay; details: read-out: Activity
HOP-92 [14] = assay: Cytotoxicity against human HOP92 cells assessed as cell growth at 0.05 uM by SRB assay; details: read-out: Activity; outline: as §1
MOLT-4 [15] = assay: Cytotoxicity against human MOLT4 cells assessed as cell growth at 5 uM by SRB assay; details: read-out: Activity
SK-MEL-2 [16] = assay: Cytotoxicity against human SK-MEL-2 cells assessed as cell growth at 50 uM by SRB assay; details: read-out: Activity
UACC-62 [17] = assay: Cytotoxicity against human UACC62 cells by SRB assay; outline: as §2
HCC 2998 = assay: Cytotoxicity against human HCC2998 cells assessed as cell growth at 50 uM by SRB assay; details: read-out: Activity; outline: as §1
RXF 393 [18] = assay: Cytotoxicity against human RXF393 cells assessed as cell growth at 0.005 uM by SRB assay; details: read-out: Activity
HOP-62 = assay: Cytotoxicity against human HOP62 cells assessed as cell growth at 0.5 uM by SRB assay; details: read-out: Activity; outline: as §1
SNB-75 = assay: Cytotoxicity against human SNB75 cells assessed as cell growth at 5 uM by SRB assay; details: read-out: Activity
SW-620 [19] = assay: Cytotoxicity against human SW620 cells assessed as cell growth at 0.005 uM by SRB assay; details: read-out: Activity
UO-31 = assay: Cytotoxicity against human UO31 cells assessed as cell growth at 0.005 uM by SRB assay; details: read-out: Activity
SR [20] = assay: Cytotoxicity against human SR cells assessed as cell growth at 0.05 uM by SRB assay; details: read-out: Activity
MDA-MB-231 [21] = assay: Cytotoxicity against human MDA-MB-231/ATCC cells assessed as cell growth at 0.005 uM by SRB assay; details: read-out: Activity
SF-295 = assay: Cytotoxicity against human SF295 cells by SRB assay; outline: as §2
RXF 393 [22] = assay: Cytotoxicity against human RXF393 cells assessed as cell growth at 50 uM by SRB assay; details: read-out: Activity
MDA-MB-468 [23] = assay: Cytotoxicity against human MDA-MB-468 cells assessed as cell growth at 0.5 uM by SRB assay; details: read-out: Activity
SW-620 [24] = assay: Cytotoxicity against human SW620 cells assessed as cell growth at 5 uM by SRB assay; details: read-out: Activity
[25] = read-out: LC50 (the source's name)
[26] = read-out: pLC50 (the source's name) (converted)

## COc1cc([C@@H]2c3cc4c(cc3[C@@H](NC(=O)CN3CCN(CCCCCCCCCCN5CCN(CC(=O)N[C@@H]6c7cc8c(cc7[C@@H](c7cc(OC)c(O)c(OC)c7)[C@H]7C(=O)OC[C@@H]76)OCO8)CC5)CC3)[C@H]3COC(=O)[C@H]23)OCO4)cc(OC)c1O
M14
  growth at 50 µM: -49%
SR [1]
  growth at 0.5 µM: 33%
HOP-92 [2]
  growth at 0.5 µM: 21%
MDA-MB-435 [3]
  growth at 50 µM: -40%
BT-549
  growth at 50 µM: -26%
MDA-MB-468 [4]
  growth at 0.05 µM: 99%
RXF 393 [5]
  growth at 0.05 µM: 84%
KM12
  growth at 0.005 µM: 97%
SK-MEL-5 [6]; read-out: GI50
  GI50: 5.24 µM
SK-MEL-5 [6]; [25]
  CC50: 35.4 µM
SK-MEL-5 [6]; read-out: TGI
  TGI: 13.6 µM
SK-MEL-5 [6]; read-out: pGI50 (converted)
  GI50: 5.25 µM
SK-MEL-5 [6]; [26]
  CC50: 35.5 µM
SK-MEL-5 [6]; read-out: pTGI (converted)
  TGI: 13.5 µM
HL-60(TB)
  growth at 0.05 µM: 69%
MDA-MB-435 [7]
  growth at 0.005 µM: 96%
MDA-MB-231 [8]
  growth at 0.05 µM: 92%
HCT-116
  growth at 0.05 µM: 77%
A549
  growth at 5 µM: -29%
786-0
  growth at 50 µM: -78%
RPMI-8226
  growth at 5 µM: -15%
MCF7
  growth at 5 µM: 18%
UACC-62 [9]
  growth at 0.05 µM: 90%
[10]
  growth at 5 µM: 41%
PC-3; read-out: GI50
  GI50: 0.903 µM
PC-3; [25]
  CC50: 47.7 µM
PC-3; read-out: TGI
  TGI: 8.94 µM
PC-3; read-out: pGI50 (converted)
  GI50: 0.912 µM
PC-3; [26]
  CC50: 47.9 µM
PC-3; read-out: pTGI (converted)
  TGI: 8.91 µM
IGROV-1
  growth at 0.05 µM: 83%
SK-MEL-2 [11]
  growth at 0.05 µM: 89%
LOX IMVI
  growth at 5 µM: -80%
MOLT-4 [12]
  growth at 0.05 µM: 67%
A498; [25]
  CC50: 14.6 µM
A498; read-out: pGI50 (converted)
  GI50: 0.513 µM
A498; [26]
  CC50: 14.8 µM
A498; read-out: pTGI (converted)
  TGI: 3.55 µM
TK-10
  growth at 0.5 µM: 96%
SK-MEL-5 [13]
  growth at 5 µM: 52%
OVCAR-4
  growth at 5 µM: -28%
HOP-92 [14]
  growth at 0.05 µM: 73%
MOLT-4 [15]
  growth at 5 µM: -46%
SK-MEL-2 [16]
  growth at 50 µM: -59%
UACC-62 [17]; read-out: GI50
  GI50: 7.23 µM
UACC-62 [17]; [25]
  CC50: > 50 µM
UACC-62 [17]; read-out: TGI
  TGI: 24.1 µM
UACC-62 [17]; read-out: pGI50 (converted)
  GI50: 7.24 µM
UACC-62 [17]; [26]
  CC50: > 50.1 µM
UACC-62 [17]; read-out: pTGI (converted)
  TGI: 24 µM
HCC 2998
  growth at 50 µM: -100%
RXF 393 [18]
  growth at 0.005 µM: 88%
HOP-62
  growth at 0.5 µM: 23%
SNB-75
  growth at 5 µM: -12%
SW-620 [19]
  growth at 0.005 µM: 92%
UO-31
  growth at 0.005 µM: 86%
SR [20]
  growth at 0.05 µM: 85%
MDA-MB-231 [21]
  growth at 0.005 µM: 98%
SF-295; read-out: GI50
  GI50: 0.894 µM
SF-295; [25]
  CC50: > 50 µM
SF-295; read-out: TGI
  TGI: 9.49 µM
SF-295; read-out: pGI50 (converted)
  GI50: 0.891 µM
SF-295; [26]
  CC50: > 50.1 µM
SF-295; read-out: pTGI (converted)
  TGI: 9.55 µM
RXF 393 [22]
  growth at 50 µM: -47%
MDA-MB-468 [23]
  growth at 0.5 µM: 73%
SW-620 [24]
  growth at 5 µM: -63%
